Reference: ChEMBL document CHEMBL1681705, “Optimisation of ITK inhibitors through successive iterative design cycles” (Bioorg Med Chem Lett, 2011)

Assays:
[1] = target: Ribosomal protein S6 kinase alpha-4 (Homo sapiens) (UniProt O75676); assay: Inhibition of MSK2 at 1 uM
Method in brief: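 Single-point screen within a 108-kinase selectivity panel. Each kinase was tested with inhibitor at 0.1 and 1.0 micromolar, and activity was recorded as percent inhibition.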

[2] = target: Serine/threonine-protein kinase PLK3 (Homo sapiens) (UniProt Q9H4B4); assay: Inhibition of Plk3 at 1 uM; values are per cent of control
[3] = target: Ephrin type-A receptor 7 (Homo sapiens) (UniProt Q15375); assay: Inhibition of EphA7 at 1 uM; values are per cent of control
[4] = target: T1, Ephrin type-A receptor 8 (Homo sapiens) (UniProt P29322); assay: Inhibition of EphA8 at 1 uM; values are per cent of control
T1 sequence (whole entry): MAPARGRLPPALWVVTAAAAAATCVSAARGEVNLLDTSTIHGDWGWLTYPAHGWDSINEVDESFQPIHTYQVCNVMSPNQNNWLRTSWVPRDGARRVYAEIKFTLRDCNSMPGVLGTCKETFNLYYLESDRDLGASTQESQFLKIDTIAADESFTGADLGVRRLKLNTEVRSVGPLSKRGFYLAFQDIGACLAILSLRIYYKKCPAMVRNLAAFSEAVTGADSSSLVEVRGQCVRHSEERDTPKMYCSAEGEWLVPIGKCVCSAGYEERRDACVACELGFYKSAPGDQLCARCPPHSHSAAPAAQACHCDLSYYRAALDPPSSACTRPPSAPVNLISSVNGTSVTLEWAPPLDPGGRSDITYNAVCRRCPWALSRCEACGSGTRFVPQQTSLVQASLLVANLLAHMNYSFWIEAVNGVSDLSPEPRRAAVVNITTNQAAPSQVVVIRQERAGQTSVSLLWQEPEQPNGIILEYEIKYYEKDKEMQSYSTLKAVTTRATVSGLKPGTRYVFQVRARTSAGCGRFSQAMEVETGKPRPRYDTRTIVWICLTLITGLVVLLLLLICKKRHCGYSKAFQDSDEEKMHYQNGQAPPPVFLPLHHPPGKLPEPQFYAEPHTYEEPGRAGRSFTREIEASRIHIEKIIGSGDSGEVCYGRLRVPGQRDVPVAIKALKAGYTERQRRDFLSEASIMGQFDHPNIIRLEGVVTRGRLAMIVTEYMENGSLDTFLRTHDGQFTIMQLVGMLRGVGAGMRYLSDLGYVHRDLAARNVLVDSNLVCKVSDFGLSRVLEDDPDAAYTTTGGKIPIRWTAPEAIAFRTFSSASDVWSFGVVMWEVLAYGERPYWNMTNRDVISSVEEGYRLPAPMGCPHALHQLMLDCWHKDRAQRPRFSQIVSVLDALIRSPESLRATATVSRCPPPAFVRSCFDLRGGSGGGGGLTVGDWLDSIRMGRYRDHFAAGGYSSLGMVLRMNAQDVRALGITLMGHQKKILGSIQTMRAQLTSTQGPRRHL

[5] = target: Insulin-like growth factor 1 receptor (Homo sapiens) (UniProt P08069); assay: Inhibition of IGF1R at 1 uM; values are per cent of control
[6] = target: T2, Serine/threonine-protein kinase TBK1 (Homo sapiens) (UniProt Q9UHD2); assay: Inhibition of TBK1 at 0.1 uM; values are per cent of control
T2 sequence (whole entry): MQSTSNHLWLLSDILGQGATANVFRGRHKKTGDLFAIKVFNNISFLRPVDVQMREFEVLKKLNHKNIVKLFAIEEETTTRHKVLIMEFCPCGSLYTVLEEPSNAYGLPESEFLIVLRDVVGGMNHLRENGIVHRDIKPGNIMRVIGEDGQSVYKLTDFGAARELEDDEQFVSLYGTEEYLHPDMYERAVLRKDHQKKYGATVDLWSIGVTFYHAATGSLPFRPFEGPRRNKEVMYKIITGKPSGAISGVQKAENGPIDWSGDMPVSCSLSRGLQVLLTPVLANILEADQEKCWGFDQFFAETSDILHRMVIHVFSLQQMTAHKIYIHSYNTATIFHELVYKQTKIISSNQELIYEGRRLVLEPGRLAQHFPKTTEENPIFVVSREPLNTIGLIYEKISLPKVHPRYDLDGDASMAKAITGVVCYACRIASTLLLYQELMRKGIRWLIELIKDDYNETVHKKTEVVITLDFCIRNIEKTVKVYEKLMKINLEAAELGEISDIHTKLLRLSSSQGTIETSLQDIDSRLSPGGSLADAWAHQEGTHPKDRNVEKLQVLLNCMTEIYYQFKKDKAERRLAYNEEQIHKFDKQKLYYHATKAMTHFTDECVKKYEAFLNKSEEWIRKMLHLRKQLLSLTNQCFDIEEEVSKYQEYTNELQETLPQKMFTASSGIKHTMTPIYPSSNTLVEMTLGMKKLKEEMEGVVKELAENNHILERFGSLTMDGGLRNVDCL

[7] = target: T3, Calcium/calmodulin-dependent protein kinase type IV (Homo sapiens) (UniProt Q16566); assay: Inhibition of CaMK4 at 0.1 uM; values are per cent of control
T3 sequence (whole entry): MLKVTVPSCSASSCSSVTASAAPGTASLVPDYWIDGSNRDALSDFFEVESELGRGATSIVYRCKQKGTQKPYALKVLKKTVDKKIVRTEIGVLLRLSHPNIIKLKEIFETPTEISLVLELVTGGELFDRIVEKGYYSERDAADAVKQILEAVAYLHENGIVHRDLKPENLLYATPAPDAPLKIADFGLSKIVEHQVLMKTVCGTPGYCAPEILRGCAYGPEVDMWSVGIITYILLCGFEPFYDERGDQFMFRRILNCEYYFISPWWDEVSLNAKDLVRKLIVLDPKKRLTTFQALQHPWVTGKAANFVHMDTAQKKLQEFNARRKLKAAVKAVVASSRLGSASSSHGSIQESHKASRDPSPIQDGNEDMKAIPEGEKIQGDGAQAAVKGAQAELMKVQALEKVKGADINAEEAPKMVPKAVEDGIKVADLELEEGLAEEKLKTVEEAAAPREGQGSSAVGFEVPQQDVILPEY

[8] = target: Mitogen-activated protein kinase 8 (Homo sapiens) (UniProt P45983); assay: Inhibition of JNK1a1 at 0.1 uM; values are per cent of control
Sequence of Mitogen-activated protein kinase 8 (Homo sapiens) (P45983 whole entry): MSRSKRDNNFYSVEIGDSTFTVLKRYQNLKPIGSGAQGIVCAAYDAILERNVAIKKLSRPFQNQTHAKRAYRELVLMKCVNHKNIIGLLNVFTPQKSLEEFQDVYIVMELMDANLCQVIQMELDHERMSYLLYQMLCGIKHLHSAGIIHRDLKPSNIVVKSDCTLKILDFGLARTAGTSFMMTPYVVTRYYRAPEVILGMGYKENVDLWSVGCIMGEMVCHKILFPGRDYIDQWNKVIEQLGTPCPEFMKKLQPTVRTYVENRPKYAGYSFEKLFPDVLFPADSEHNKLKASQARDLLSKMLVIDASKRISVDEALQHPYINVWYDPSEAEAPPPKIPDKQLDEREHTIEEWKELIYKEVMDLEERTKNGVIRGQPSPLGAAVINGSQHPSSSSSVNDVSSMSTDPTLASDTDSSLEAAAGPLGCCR

Sequence of Ephrin type-A receptor 7 (Homo sapiens) (Q15375 28-998 limits assumed): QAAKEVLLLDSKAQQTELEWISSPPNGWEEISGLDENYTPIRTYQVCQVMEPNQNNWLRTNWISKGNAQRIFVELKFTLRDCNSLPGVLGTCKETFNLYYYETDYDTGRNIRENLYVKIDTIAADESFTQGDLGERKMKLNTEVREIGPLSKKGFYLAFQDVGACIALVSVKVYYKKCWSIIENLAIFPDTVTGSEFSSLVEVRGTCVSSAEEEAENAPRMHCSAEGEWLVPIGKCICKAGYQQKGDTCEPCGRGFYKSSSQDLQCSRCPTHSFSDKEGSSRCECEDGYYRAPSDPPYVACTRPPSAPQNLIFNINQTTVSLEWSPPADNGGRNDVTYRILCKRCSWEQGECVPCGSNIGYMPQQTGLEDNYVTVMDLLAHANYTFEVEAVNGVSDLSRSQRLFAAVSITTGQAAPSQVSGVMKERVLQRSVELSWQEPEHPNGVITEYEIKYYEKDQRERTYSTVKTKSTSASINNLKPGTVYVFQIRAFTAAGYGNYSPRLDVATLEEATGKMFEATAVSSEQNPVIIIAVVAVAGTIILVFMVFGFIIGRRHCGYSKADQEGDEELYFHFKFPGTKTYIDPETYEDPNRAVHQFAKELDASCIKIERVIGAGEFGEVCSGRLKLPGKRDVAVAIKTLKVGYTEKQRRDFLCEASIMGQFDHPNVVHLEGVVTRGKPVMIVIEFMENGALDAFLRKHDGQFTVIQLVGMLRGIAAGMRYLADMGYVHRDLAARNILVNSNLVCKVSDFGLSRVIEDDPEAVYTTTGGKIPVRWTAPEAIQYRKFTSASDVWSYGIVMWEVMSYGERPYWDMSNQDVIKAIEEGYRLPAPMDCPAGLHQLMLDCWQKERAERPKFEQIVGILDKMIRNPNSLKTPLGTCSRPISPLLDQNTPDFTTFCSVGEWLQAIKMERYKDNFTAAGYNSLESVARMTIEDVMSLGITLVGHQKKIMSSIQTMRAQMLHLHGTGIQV
Sequence of Insulin-like growth factor 1 receptor (Homo sapiens) (P08069 31-736 limits assumed): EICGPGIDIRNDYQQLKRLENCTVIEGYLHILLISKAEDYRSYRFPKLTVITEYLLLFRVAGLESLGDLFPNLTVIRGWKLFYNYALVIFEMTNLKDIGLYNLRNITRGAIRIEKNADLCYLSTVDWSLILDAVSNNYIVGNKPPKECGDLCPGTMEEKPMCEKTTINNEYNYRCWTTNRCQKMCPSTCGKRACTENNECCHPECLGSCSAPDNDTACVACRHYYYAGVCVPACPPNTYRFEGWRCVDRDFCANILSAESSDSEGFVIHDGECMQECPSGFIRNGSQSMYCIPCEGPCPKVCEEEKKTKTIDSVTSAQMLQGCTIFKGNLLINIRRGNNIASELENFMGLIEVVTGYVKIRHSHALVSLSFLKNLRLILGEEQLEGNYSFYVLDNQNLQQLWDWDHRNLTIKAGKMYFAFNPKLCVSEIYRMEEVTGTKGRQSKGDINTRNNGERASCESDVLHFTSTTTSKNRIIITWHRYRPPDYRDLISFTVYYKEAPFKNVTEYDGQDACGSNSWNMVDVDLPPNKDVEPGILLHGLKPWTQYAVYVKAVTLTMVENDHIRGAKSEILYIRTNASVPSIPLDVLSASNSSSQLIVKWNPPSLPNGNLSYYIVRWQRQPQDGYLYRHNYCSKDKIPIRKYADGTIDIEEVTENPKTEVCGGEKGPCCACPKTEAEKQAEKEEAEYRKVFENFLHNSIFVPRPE
Sequence of Insulin-like growth factor 1 receptor (Homo sapiens) (P08069 741-1367 limits assumed): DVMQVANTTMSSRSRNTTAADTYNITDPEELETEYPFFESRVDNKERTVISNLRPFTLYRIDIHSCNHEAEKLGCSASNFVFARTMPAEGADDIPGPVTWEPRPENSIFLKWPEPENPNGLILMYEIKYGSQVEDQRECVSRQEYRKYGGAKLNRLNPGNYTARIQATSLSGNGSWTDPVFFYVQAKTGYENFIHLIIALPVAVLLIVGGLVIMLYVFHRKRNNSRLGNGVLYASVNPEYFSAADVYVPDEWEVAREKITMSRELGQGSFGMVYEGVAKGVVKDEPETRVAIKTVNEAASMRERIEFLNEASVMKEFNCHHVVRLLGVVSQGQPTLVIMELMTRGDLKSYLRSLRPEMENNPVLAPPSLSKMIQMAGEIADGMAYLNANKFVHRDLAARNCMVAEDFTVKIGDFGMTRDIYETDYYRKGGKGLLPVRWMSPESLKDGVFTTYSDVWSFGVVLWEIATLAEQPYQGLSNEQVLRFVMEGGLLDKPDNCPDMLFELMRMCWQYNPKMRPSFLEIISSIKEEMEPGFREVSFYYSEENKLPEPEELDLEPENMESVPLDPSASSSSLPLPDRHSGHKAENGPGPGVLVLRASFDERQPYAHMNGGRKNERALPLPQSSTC
Sequence of Ribosomal protein S6 kinase alpha-4 (Homo sapiens) (O75676 whole entry, looked up): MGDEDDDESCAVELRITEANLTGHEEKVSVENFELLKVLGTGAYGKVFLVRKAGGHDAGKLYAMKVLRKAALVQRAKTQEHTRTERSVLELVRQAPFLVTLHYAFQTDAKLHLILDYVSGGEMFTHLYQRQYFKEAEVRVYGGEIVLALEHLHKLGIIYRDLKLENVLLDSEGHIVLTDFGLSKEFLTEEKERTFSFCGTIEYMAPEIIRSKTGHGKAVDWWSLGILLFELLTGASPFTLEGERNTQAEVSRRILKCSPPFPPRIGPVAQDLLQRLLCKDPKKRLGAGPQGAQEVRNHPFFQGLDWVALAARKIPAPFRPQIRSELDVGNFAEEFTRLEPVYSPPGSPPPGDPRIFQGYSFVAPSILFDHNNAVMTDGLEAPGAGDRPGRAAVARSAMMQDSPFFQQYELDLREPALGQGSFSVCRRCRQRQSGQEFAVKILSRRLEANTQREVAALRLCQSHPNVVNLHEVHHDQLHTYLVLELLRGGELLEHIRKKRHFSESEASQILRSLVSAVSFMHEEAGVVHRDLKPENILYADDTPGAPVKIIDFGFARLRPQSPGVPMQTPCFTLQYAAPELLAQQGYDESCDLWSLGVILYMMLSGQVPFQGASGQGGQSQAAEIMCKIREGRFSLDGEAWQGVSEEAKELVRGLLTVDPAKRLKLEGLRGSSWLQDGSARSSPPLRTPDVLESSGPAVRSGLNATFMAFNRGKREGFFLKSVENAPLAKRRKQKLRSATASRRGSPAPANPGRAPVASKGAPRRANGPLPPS
Sequence of Serine/threonine-protein kinase PLK3 (Homo sapiens) (Q9H4B4 whole entry, looked up): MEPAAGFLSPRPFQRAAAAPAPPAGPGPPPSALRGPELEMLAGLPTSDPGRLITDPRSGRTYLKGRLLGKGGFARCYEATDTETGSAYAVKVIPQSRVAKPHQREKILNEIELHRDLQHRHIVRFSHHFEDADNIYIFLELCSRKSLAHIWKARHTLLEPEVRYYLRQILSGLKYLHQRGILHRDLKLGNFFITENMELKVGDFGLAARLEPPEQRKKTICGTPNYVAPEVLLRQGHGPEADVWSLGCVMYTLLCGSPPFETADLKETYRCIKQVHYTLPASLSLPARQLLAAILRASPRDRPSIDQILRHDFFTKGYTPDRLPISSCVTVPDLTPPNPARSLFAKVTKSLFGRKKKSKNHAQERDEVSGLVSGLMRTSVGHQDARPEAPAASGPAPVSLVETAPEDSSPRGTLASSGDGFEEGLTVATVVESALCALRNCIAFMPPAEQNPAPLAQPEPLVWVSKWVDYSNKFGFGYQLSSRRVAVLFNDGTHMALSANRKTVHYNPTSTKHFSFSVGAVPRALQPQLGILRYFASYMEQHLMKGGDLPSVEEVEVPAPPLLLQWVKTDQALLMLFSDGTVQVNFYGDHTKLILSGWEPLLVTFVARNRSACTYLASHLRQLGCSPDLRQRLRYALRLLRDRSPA

| inhibition [1] | residual activity [2] | residual activity [3] | residual activity [4] | residual activity [5] | residual activity [6] | residual activity [7] | residual activity [8] | SMILES |
| --- | --- | --- | --- | --- | --- | --- | --- | --- |
| 91% | 117% | 16% | 58% | 16% | 53% | 109% | 83% | Cc1ccc2cc(-c3n[nH]c4ccc(NC5CCN(Cc6ccccc6)CC5)cc34)[nH]c2c1 |
| 2% | 100% | 16% | 57% | 36% | 19% | 74% | 101% | Cc1ccc2cc(-c3n[nH]c4ccc(NC5CCNC5)cc34)[nH]c2c1 (stereo unspecified) |
